Columns and labels:
[1] = molecular target: T1, Alpha-1B adrenergic receptor (Mesocricetus auratus, UniProt P18841); test: In vitro binding affinity towards alpha-1B adrenergic receptor of hamster clone in radioligand binding assay; type: single protein
T1 sequence (P18841 whole entry): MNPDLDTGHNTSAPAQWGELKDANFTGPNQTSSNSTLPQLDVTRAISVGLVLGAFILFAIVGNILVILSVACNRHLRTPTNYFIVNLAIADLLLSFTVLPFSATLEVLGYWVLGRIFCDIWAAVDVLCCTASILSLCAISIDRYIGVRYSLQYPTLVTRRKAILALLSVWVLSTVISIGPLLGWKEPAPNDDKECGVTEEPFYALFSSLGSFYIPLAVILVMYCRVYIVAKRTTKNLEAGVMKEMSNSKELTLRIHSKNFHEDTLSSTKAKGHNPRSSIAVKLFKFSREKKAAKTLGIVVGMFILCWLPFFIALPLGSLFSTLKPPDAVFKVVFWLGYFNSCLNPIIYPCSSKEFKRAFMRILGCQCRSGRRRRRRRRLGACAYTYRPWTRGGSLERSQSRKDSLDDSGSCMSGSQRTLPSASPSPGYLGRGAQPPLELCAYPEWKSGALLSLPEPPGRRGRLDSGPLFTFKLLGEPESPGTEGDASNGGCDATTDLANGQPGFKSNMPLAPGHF
Summary of the method: (§1)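 Radioligand binding at α1 subtypes: α1A from rat submaxillary gland, α1B hamster clone, α1D rat clone. Run essentially per an earlier method.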

Canis familiaris [2] = test: Uroselectivity was determined by measuring effective dose required for 20 mmHg increase of mean arterial pressure (MAP) in vivo in dog; type: functional, Canis lupus familiaris, Artery
Summary of the method: (§2)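 Dog model recording intraurethral pressure (IUP) and mean arterial pressure (MAP) simultaneously. Increasing iv doses given, maximal effect of each dose taken. Doses giving a 5 mmHg rise in IUP (ED Δ5) or 20 mmHg rise in MAP (ED Δ20) were calculated, in nmol/kg ± SEM, n ≥ 4 (2 or 3 where footnoted).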

[3] = molecular target: Alpha adrenergic receptor 1A and 1B (Rattus norvegicus) (UniProt P15823+P43140); test: Selectivity is ratio of pKi (binding affinity) of alpha-1B receptor to that of alpha-1A receptor.; type: protein assay
Alpha adrenergic receptor 1A and 1B (Rattus norvegicus), sequence (P43140 whole entry, looked up, one chain of several): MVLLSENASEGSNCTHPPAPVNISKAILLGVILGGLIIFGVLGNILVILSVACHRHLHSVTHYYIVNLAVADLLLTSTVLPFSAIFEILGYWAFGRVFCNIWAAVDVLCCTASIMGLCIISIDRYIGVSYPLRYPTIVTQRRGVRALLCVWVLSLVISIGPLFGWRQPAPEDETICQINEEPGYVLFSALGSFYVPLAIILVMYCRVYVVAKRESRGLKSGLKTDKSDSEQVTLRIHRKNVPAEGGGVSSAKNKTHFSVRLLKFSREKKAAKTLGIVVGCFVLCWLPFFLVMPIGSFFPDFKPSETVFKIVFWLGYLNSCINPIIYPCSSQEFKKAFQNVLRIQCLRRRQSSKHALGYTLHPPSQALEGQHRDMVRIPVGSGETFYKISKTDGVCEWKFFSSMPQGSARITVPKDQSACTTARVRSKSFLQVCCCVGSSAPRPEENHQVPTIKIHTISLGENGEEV

[4] = molecular target: T2, Alpha-1D adrenergic receptor (Rattus norvegicus, UniProt P23944); test: In vitro binding affinity towards alpha-1D adrenergic receptor of rat clone in radioligand binding assay; summary of the method: as §1
T2 sequence (P23944 whole entry): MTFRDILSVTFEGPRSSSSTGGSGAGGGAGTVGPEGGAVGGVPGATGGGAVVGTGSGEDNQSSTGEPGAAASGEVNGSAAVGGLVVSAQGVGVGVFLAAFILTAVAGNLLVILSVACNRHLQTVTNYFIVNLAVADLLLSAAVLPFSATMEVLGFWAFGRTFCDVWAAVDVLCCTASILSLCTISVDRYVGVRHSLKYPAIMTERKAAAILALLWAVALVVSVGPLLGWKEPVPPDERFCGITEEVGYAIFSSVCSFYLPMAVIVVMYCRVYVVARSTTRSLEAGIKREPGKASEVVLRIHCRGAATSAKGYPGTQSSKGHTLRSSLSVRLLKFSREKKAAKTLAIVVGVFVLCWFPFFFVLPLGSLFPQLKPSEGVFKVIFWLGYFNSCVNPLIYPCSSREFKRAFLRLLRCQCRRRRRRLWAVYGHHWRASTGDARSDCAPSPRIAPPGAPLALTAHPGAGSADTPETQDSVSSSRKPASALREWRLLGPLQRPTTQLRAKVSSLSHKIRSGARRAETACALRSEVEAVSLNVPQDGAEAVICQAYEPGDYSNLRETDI

[5] = molecular target: T3, Alpha-1B adrenergic receptor (Rattus norvegicus) (UniProt P15823); test: Efficacy relative to phenylephrine (PE) constriction of rat spleen containing alpha-1B adrenergic receptor; type: functional, tissue-based
T3 sequence (whole entry): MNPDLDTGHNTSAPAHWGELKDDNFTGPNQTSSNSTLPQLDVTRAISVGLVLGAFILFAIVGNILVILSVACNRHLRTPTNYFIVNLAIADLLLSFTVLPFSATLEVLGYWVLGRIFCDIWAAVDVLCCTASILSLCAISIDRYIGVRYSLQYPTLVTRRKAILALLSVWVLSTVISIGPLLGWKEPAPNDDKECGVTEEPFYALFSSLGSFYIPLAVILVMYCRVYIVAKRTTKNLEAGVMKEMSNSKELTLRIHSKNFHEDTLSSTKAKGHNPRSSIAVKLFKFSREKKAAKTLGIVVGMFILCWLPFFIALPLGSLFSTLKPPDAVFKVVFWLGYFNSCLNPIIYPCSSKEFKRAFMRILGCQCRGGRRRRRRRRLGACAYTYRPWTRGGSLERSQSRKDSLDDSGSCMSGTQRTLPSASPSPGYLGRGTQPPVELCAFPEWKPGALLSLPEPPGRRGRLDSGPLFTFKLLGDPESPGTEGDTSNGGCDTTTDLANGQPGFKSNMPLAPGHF
Summary of the method: (§3)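 α1-agonist dose–response curves in isolated tissue: rabbit urethra (α1A), rat spleen (α1B), rat aorta (α1D). Agonist potency and efficacy read from the concentration–response curves.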

[6] = molecular target: T4, Alpha-1A adrenergic receptor (Oryctolagus cuniculus) (UniProt O02824); test: Efficacy relative to phenylephrine (PE) to constrict tissue containing the alpha-1A adrenergic receptor in rabbit urethra; type: functional, tissue-based; summary of the method: as §3
T4 sequence (whole entry): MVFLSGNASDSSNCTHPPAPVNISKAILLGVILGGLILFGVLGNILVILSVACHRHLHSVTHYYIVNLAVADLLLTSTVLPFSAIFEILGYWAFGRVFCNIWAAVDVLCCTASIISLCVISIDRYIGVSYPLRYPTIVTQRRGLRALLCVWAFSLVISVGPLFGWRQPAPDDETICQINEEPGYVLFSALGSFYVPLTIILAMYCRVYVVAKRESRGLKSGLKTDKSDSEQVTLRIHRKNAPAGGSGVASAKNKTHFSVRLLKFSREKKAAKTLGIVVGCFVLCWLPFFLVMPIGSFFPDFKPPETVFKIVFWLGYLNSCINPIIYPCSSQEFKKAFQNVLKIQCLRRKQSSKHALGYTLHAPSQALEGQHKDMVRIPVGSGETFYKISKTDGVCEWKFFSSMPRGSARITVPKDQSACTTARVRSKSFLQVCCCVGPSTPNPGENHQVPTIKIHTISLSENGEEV

[7] = molecular target: Alpha adrenergic receptor 1A and 1D (Rattus norvegicus) (UniProt P23944+P43140); test: Selectivity is ratio of pKi (binding affinity) of Alpha-1D to that of alpha1A; type: protein assay
Canis familiaris [8] = species: Canis familiaris; test: Ratio of MAP ED delta20 to that of IUP ED delta5
[9] = molecular target: T4, Alpha-1A adrenergic receptor (Oryctolagus cuniculus); test: Functional agonism of the compounds to constrict tissue containing the alpha-1A adrenergic receptor in rabbit urethra; type: tissue-based; summary of the method: as §3
[10] = molecular target: T3, Alpha-1B adrenergic receptor (Rattus norvegicus); test: Functional agonism of the compounds to constrict tissue containing the alpha-1B adrenergic receptor in rat spleen; type: tissue-based
Summary of the method: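 Agonist dose–response curves were run on isolated tissue: rabbit urethra for α1A, rat spleen for α1B, and rat aorta for α1D.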

[11] = molecular target: T5, Alpha-2A adrenergic receptor (Homo sapiens, UniProt P08913); test: In vitro binding affinity towards alpha-2A adrenergic receptor of human clone in radioligand binding assay
T5 sequence (P08913 whole entry): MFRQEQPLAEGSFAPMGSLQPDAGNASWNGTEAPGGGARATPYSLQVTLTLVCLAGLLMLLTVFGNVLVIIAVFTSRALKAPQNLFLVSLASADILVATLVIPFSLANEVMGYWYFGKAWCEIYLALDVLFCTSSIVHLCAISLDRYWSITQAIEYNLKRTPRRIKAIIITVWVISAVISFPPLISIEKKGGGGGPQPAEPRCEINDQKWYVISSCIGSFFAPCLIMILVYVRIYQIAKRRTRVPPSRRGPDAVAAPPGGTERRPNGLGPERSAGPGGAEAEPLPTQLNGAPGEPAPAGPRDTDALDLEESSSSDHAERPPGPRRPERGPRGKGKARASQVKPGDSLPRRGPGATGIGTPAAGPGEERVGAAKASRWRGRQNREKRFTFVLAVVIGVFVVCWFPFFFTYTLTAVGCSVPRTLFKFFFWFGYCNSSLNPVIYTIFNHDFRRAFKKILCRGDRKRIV

Canis familiaris [12] = test: Uroselectivity was determined by measuring effective dose required for 5 mmHg increase of intraurethral pressure (IUP) in vivo in dog; type: functional, Canis lupus familiaris; summary of the method: as §2
[13] = molecular target: T6, Alpha-2B adrenergic receptor (Rattus norvegicus, UniProt P19328); test: In vitro binding affinity towards alpha-2B adrenergic receptor of rat neonatal lung in radioligand binding assay
T6 sequence (P19328 whole entry): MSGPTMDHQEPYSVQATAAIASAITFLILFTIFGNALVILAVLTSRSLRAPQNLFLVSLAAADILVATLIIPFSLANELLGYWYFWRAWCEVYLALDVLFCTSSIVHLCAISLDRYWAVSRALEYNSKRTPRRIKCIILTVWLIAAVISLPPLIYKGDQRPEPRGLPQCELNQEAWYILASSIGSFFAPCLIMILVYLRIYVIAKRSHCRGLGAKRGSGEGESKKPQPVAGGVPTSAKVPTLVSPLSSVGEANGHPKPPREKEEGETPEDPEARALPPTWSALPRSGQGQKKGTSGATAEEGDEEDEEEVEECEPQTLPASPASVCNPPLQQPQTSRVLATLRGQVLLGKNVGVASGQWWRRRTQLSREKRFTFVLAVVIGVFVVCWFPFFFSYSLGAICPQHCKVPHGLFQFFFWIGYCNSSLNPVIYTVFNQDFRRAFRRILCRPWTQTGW

[14] = molecular target: T7, Alpha-1A adrenergic receptor (Bos taurus, UniProt P18130); test: In vitro binding affinity towards alpha-1A adrenergic receptor of bovine clone in radioligand binding assay
T7 sequence (P18130 whole entry): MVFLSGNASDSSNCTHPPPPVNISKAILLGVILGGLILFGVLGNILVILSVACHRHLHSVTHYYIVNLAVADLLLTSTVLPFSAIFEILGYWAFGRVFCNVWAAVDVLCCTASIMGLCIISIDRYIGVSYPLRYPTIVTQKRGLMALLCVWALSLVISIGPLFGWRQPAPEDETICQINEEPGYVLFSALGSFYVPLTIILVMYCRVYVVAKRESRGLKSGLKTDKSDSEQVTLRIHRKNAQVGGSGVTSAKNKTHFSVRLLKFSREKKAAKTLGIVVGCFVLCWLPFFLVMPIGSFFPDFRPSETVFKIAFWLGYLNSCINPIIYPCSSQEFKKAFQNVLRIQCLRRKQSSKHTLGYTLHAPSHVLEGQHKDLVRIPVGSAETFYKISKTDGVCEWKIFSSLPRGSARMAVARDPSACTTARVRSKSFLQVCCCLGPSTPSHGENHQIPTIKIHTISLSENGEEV

[15] = Relative affinities for alpha-2a and alpha-1A receptors
Rattus norvegicus = species: Rattus norvegicus; test: Relative affinities for alpha2B and alpha1A receptors
[16] = molecular target: T8, Alpha-2A adrenergic receptor (Rattus norvegicus) (UniProt P22909); test: Functional agonism to constrict tissue containing alpha-2A adrenergic receptor in rat prostatic vas deferens; type: tissue-based
T8 sequence (whole entry): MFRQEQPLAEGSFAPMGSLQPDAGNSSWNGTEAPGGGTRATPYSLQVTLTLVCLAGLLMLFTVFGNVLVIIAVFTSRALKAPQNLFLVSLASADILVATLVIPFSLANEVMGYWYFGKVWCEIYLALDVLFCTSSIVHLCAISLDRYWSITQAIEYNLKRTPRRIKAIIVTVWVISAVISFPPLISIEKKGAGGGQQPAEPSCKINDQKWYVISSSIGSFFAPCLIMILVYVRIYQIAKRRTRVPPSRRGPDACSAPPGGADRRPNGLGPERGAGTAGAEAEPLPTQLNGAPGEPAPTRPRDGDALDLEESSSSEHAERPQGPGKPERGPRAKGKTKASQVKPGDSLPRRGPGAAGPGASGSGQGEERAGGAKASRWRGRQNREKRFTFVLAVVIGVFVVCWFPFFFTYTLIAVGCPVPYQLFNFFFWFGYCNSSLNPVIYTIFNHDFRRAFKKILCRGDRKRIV

[17] = Selectivity is ratio of efficacy of alpha-2A to that of alpha1A adrenoceptor; type: functional
[18] = molecular target: T8, Alpha-2A adrenergic receptor (Rattus norvegicus); test: Efficacy relative to clonidine to constrict tissue containing the alpha-2A adrenergic receptor in rat prostatic vas deferens

Compound	Ki [1] [nM]	ED delta20 (Canis familiaris [2]) [nM/kg]	Selectivity [3]	Ki [4] [nM]	Efficacy [5] [%]	Efficacy [6] [%]	Selectivity [7]	Ratio (Canis familiaris [8])	pD2 [9]	pD2 [10]	Ki [11] [nM]	ED delta5 (Canis familiaris [12]) [nM/kg]	Ki [13] [nM]	Ki [14] [nM]	Selectivity [15]	Selectivity (Rattus norvegicus)	pD2 [16]	Selectivity [17]	Efficacy [18] [%]
COc1ccc(NS(C)(=O)=O)c2c1C(c1c[nH]cn1)CCC2 (stereo unspecified)	> 10000	1850	> 6	> 10000	26	57	> 6	2.6	4.81	4.74	–	–	–	–	–	–	–	–	–
CS(=O)(=O)Nc1c(O)ccc2c1CCCC2c1c[nH]cn1 (stereo unspecified)	–	0.16	–	–	94	104	–	1	–	–	44.7	0.18	47.9	–	–	–	–	–	–
CN(C)S(=O)(=O)Nc1cccc2c1CCCC2c1c[nH]cn1 (stereo unspecified)	> 10000	–	20	–	–	–	3	–	–	–	–	–	–	977	–	–	–	–	–
Oc1cccc2c1CCCC2c1c[nH]cn1 (stereo unspecified)	145	–	3	30.9	–	–	1	–	–	–	8.71	–	3.8	115	0.2	0.1	–	–	–
CCS(=O)(=O)Nc1ccc2c(c1)C(c1c[nH]cn1)CCC2 (stereo unspecified)	1350	–	1	339	–	–	0.2	–	–	–	22.9	–	22.4	2040	0.02	0.02	–	–	–
CCS(=O)(=O)Nc1cccc2c1CCCC2c1c[nH]cn1 (single isomer, unassigned; (+))	1320	34	30	–	–	71	20	3.3	6.77	–	132	–	1700	–	3	40	5.95	7	66
COC(=O)Nc1cccc2c1CCCC2c1c[nH]cn1 (stereo unspecified)	–	–	100	–	–	–	30	–	–	–	–	–	–	148	–	–	–	–	–

Source: ChEMBL document CHEMBL1148329, “Synthesis and structure-activity studies on N-[5-(1H-imidazol-4-yl)-5,6,7,8-tetrahydro-1-naphthalenyl]methanesulfonamide, an imidazole-containing alpha(1A)-adrenoceptor agonist” (J Med Chem, 2004)
